From ChEMBL document CHEMBL1125420, “Synthesis and biological activity of novel folic acid analogues: pteroyl-S-alkylhomocysteine sulfoximines” (J Med Chem, 1992)

How the values were obtained:
L1210 [1] = assay: Compound was tested for release of tritium from 1 uM [5-3H]-dUMP into water at a conc of 0.4 mM enzyme(bovine thymidylate synthase) was added to cell suspension in presence of serine; format: functional, Mus musculus
Method in brief: (§1)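 L1210 cells (transplanted, harvested), partially permeabilized with dextran sulfate, at (2–5) × 10^7 cells/mL. Preincubated with cofactor 15 min at 37 °C with 0.2 mM NADPH, 1 mM serine or 7.5 mM CH2O, 2-mercaptoethanol, MgCl2, EDTA, NaF, 80 mM Tris-acetate pH 7.4. Then 1 μM [5-3H]dUMP added for 30 min. Where enzyme added, 0.016 unit per 0.15 mL suspension. Tritium in water given as % of total, background-corrected; two experiments in duplicate.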

L1210 [2] = assay: Compound was tested for release of tritium from 1 uM [5-3H]-dUMP into water at a con of 0.4 mM and without addition of bovine thymidylate synthase to cell suspension in absence of serine; format: functional, Mus musculus; method in brief: as §1
L1210 [3] = assay: Inhibitory activity against growth of L1210 leukemia cells in culture at 0.5 mM; format: functional; conditions: Mus musculus
Method in brief: (§2)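 Murine L1210 leukemia cells, duplicate cultures, exposed to increasing concentrations alongside folic acid for 48 h at 37 °C in RPMI 1640 with 10% fetal calf serum. Cells counted; IC50 (50% inhibition of control growth) read graphically; percent inhibition also taken at 0.5 mM. Averages of two experiments run in duplicate.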

L1210 [4] = assay: Compound was tested for release of tritium from 1 uM [5-3H]-dUMP into water at a con of 0.4 mM and without addition of bovine thymidylate synthase to cell suspension in absence of CH2O; format: functional, Mus musculus; method in brief: as §1
L1210 [5] = assay: Compound was tested for release of tritium from 1 uM [5-3H]-dUMP into water at a conc of 0.4 mM enzyme(bovine thymidylate synthase) was added to cell suspension in presence of CH2O; format: functional, Mus musculus; method in brief: as §1
L1210 [6] = assay: (§3) Inhibitory activity against growth of L1210 leukemia cells in culture; format: functional, cell-based; conditions: Mus musculus; method in brief: as §2
L1210 [7] = assay: as §3; format: functional, Mus musculus; method in brief: as §2
L1210 [8] = assay: Compound was tested for release of tritium from 1 uM [5-3H]-dUMP into water at a conc of 0.4 mM, enzyme(bovine thymidylate synthase) was added to cell suspension in presence of serine; format: functional, Mus musculus; method in brief: as §1

| SMILES | IC50 (L1210 [6]) [µM] | Tritium release (L1210 [1]) [%] | Tritium release (L1210 [2]) [%] | inhibition at 500 µM (L1210 [3]) [%] | Tritium release (L1210 [4]) [%] | Tritium release (L1210 [5]) [%] | Inhibition (L1210 [7]) [%] | Tritium release (L1210 [8]) [%] |
| --- | --- | --- | --- | --- | --- | --- | --- | --- |
| CC[S+](=N)([O-])CCC(NC(=O)c1ccc(NCc2cnc3nc(N)nc(O)c3n2)cc1)C(=O)O (racemic) | 220 | 8.3 | 4.2 | 80.2 | 4.9 | 6.8 |  |  |
| Nc1nc(=O)c2nc(CNc3ccc(C(=O)N[C@@H](CCC(=O)O)C(=O)O)cc3)cnc2[nH]1 [FOLIC ACID] | > 10000 | 24.1 | 19.1 |  | 20.6 | 21.8 | 33.6 |  |
| C[S+](=N)([O-])CCC(NC(=O)c1ccc(NCc2cnc3nc(N)nc(O)c3n2)cc1)C(=O)O (mixture of isomers) | 190 |  | 3.9 | 76.4 | 5 | 8.3 |  | 9.5 |

Second part, led by results:

| IC50 (L1210 [6]) [µM] | SMILES | Tritium release (L1210 [1]) [%] | Tritium release (L1210 [2]) [%] | inhibition at 500 µM (L1210 [3]) [%] | Tritium release (L1210 [4]) [%] | Tritium release (L1210 [5]) [%] | Inhibition (L1210 [7]) [%] | Tritium release (L1210 [8]) [%] |
| --- | --- | --- | --- | --- | --- | --- | --- | --- |
| 390 | CS(=O)(=O)CCC(NC(=O)c1ccc(NCc2cnc3nc(N)nc(O)c3n2)cc1)C(=O)O (stereo unspecified) | 7.8 | 3.6 | 78.6 | 4.6 | 6.7 |  |  |
| 270 | CCCC[S+](=N)([O-])CCC(NC(=O)c1ccc(NCc2cnc3nc(N)nc(O)c3n2)cc1)C(=O)O (racemic) | 7 | 4 | 75.2 | 4.4 | 5.8 |  |  |
| 300 | CCC[S+](=N)([O-])CCC(NC(=O)c1ccc(NCc2cnc3nc(N)nc(O)c3n2)cc1)C(=O)O (racemic) | 9.2 | 4.2 | 75.2 | 4.3 | 7.3 |  |  |
